Results published in PubChem BioAssay.
Active and inactive are the calls of the source.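 How the source made its calls, unless noted: active means visually confirmed hit in the image check and inhibition above 20%; inconclusive means visually confirmed hit but inhibition not above 20%; inactive means no visual hit in the image check.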

How the values were obtained:
[1] = inhibitors of TNFa-induced NFkB p65 translocation, primary screen, imaging, HUVEC, MLSMR starter and 10KST1 sets (AID 438;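 active means inhibition above 20% together with a positive visual image hit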;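 further: compound added about 3h40 before a 20 min TNFalpha stimulation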;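 on inhibition: signal is the nuclear over cytoplasmic p65 intensity ratio per well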); settings: HUVEC TNFa-induced p65 nuclear translocation; cell count: measured here: nuclei count (cytotoxicity indicator), at 2.08 µM; inhibition: at 2 µM, stronger effect = higher value, 0% TNFa-plus-vehicle, 100% no-TNFa wells
[2] = reduction of polyQ htt aggregates in cells – imaging, exon1htt(103Q)mCFP cells, high-content imaging, primary screen (AID 483;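 active means visual image review flags a hit and inhibition of aggregation exceeds 20%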;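 further: compound exposure lasted 3 days before fixation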;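 on nuclei count: percent of the per-plate median nuclei count of sample wells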); settings: exon1htt(103Q)mCFP cell line, aggregate imaging, at 2 µM; inhibition of aggregation: stronger effect = higher value; nuclei count: measured here: cell count, toxicity
[3] = endothelial E-selectin expression blockers – imaging, HUVEC, immunofluorescence, MLSMR starter and 10KST1 sets, primary screen (AID 487); settings: HUVEC TNFalpha-induced E-selectin immunofluorescence imaging, at 2 µM; inhibition: stronger effect = higher value; nuclei count: measured here: cell number, toxicity;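 on inhibition: signal is fraction of cell area covered by stained E-selectin grains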;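 on nuclei count: 100% = median nuclei count of all wells on the same plate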
[4] = biological target: Voltage-gated potassium channel subunit beta-2 (Rattus norvegicus) (UniProt P62483); assay: inhibitors of rat Kvbeta2 reductase activity – biochemical, NADPH fluorescence, primary screen (AID 622;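 active means fluorescence slope higher than the sample average by over 3 SD, cut at about -0.22 in these data, passing the limit was not always enough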;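 further: slope of raw intensity against log time taken from 70 to 1610 s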); settings: recombinant KvBeta, 4-cyanobenzaldehyde reduction, at 10 µM, stronger effect = higher value
[5] = biological target: Voltage-gated potassium channel subunit beta-2 (Rattus norvegicus) (UniProt P62483); assay: enhancers of rat Kvbeta2 NADPH turnover – biochemical, NADPH fluorescence, primary screen (AID 623;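 active means NADPH fluorescence slope more negative than the mean of all samples by about 3 SD, 99.7% confidence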;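 further: fluorescence intensity change per second fitted from 20 to 320 s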); settings: Recombinant KvBeta, NADPH fluorescence decrease slope, 10 min; at 10 µM; stronger effect = lower value
[6] = biological target: Muscarinic acetylcholine receptor M4 (Homo sapiens) (UniProt P08173); assay: M4-linked GIRK flux change, two-sided – cell-based, HEK293 M4/GIRK, thallium flux, BTC-AM, M4 allosteric agonist project, primary screen (AID 625;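 active means fluorescence slope after compound addition differing from the mean of all tested samples at 99.7% confidence, mostly higher but some lower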;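 further: thallium influx through GIRK channels coupled to M4 in HEK293 cells with BTC-AM dye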); settings: at 10 µM, actives lie on both sides
Outline: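 assay system = HEK293 cells with M4 receptor and GIRK channels | medium = pH 7.3 thallium assay buffer | doses = 10 µM final, single point | timing = cells overnight at 37 °C, BTC-AM loading 1 h, reads 2 min total | signal = BTC-AM fluorescence, 1 Hz kinetic reads | read-out = post-addition slope, 15–24 s, of baseline-normalized fluorescence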

[7] = blockers of RIG-like receptor reporter activation – cell-based, Sendai virus stimulus, luciferase, 10K MLSCN set, TLR/RLR signaling modifier project, primary screen (AID 602276;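 active means inhibition at or above 50% at 10 µM; inactive means inhibition below 50%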;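 further: firefly luciferase from ISG56 promoter only with Renilla not read in this screen; 0% = Sendai virus plus DMSO and 100% = medium plus DMSO without virus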); settings: HEK293 RL24 IRF3 luciferase reporter, at 10 µM, stronger effect = higher value
[8] = TLR3 IRF3 reporter activation blockers – cell-based, poly I:C stimulus, luciferase, 10K MLSCN set, primary screen (AID 602277;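 active means inhibition of the reporter signal at or above 50%; inactive means inhibition below 50%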); settings: HEK293-TLR3 RL24 IRF3 luciferase reporter, at 10 µM, stronger effect = higher value

Sequence of Voltage-gated potassium channel subunit beta-2 (Rattus norvegicus) (P62483 whole entry, looked up): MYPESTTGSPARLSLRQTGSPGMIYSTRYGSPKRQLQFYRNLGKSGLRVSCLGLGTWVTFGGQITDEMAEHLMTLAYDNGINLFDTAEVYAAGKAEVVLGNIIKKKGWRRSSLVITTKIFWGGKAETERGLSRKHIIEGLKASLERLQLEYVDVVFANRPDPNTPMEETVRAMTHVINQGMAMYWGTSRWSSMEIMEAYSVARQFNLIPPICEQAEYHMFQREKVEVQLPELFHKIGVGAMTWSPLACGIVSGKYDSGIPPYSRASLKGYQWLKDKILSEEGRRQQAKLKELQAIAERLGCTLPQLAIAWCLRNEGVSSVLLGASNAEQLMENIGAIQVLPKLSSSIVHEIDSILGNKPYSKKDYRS
Sequence of Muscarinic acetylcholine receptor M4 (Homo sapiens) (P08173 whole entry, looked up): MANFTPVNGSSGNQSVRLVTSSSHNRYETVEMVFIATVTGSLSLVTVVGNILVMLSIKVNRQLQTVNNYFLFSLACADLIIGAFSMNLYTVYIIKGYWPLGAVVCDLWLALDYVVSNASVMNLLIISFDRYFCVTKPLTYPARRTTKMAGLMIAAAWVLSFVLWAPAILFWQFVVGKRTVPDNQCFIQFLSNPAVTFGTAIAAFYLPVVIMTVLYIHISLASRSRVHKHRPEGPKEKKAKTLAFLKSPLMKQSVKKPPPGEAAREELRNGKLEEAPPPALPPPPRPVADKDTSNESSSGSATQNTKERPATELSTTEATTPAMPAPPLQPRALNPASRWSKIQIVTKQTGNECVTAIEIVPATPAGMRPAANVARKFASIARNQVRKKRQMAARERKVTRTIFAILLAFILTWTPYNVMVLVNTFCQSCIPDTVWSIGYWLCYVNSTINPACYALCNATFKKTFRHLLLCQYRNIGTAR

Compound | cell count [1] | inhibition [1] | inhibition of aggregation [2] | nuclei count [2] [%] | inhibition [3] | nuclei count [3] [%] | fluorescence slope [4] | NADPH fluorescence slope [5] | fluorescence slope [6] | inhibition [7] | inhibition [8]
O=C(CN1CCN(C(=O)c2ccccc2)CC1)Nc1ncc(Br)cc1Br | 622 | 7.6% (inactive) | -6.8% (inactive) | 95.9 | 2.6% (inactive) | 99.9 | -0.45 (inactive) | 3.1e-05 (inactive) | 0.00598 (inactive) | -7.57% (inactive) | 5.71% (inactive)
CCn1c(=O)n(CC(=O)N(C)Cc2ccccc2)c(=O)c2ccccc21 | 684 | -16.4% (inactive) | 3.2% (inactive) | 120 | 65.6% (active) | 94.4 | -0.559 (inactive) | -2.3e-05 (inactive) | 0.00592 (inactive) | 11.1% (inactive) | 10.9% (inactive)
CCOC(=O)c1[nH]c2ccccc2c1NC(=O)c1ccco1 | 671 | -8.6% (inactive) | 4.2% (inactive) | 87.8 | 52.3% (inactive) | 102 | -0.332 (inactive) | -6.5e-05 (inactive) | 0.00748 (inactive) | 17.1% (inactive) | 21.7% (inactive)
CCc1ccccc1N=C1SCC(=O)N1C | 368 | -8.5% (inactive) | 19.1% (inactive) | 69.3 | -50.2% (inactive) | 111 | -0.412 (inactive) | 7.8e-05 (inactive) | 0.00583 (inactive) | 6.15% (inactive) | 13.2% (inactive)
Cc1cc2c(cc(C(=O)NCc3cccnc3)n2Cc2ccc(Cl)cc2)o1 | 672 | -16.6% (inactive) | -46.1% (inactive) | 127 | -91.9% (inactive) | 99.8 | -0.49 (inactive) | -2.7e-06 (inactive) | 0.00518 (inactive) | 12.1% (inactive) | 14.8% (inactive)
COc1ccc(C2C(=O)N(C3CCCCC3)CC(=O)N2Cc2ccco2)cc1 (stereo not drawn) | 632 | -15% (inactive) | -40.5% (inactive) | 124 | -26.6% (inactive) | 101 | -0.526 (inactive) | 1.7e-05 (inactive) | 0.00562 (inactive) | 16.7% (inactive) | 22.1% (inactive)
CCn1c(=O)cc(SCC(=O)NCC2CCCO2)c2ccccc21 (stereo not drawn) | 404 | -4.9% (inactive) | 0% (inactive) | 97.1 | 32.5% (inactive) | 103 | -0.568 (inactive) | -1.6e-05 (inactive) | 0.00498 (inactive) | 18.5% (inactive) | 34.6% (inactive)
Cc1ccc(Cn2c(SCC(C)C)nc3c2c(=O)n(C)c(=O)n3C)cc1 | 468 | -1.3% (inactive) | -13.4% (inactive) | 111 | -65.5% (inactive) | 119 | -0.468 (inactive) | -0.000354 (inactive) | 0.00373 (inactive) | 16.7% (inactive) | 14.4% (inactive)
CCOC(=O)C1=C(C)NC(=O)C(C#N)C1c1ccco1 (stereo not drawn) | 319 | -1.2% (inactive) | 6.1% (inactive) | 86.2 | -59.3% (inactive) | 127 | -0.39 (inactive) | 3.3e-05 (inactive) | 0.00489 (inactive) | 15.7% (inactive) | 20.3% (inactive)
CCC(C)NC(=O)C1CCCN(S(=O)(=O)c2ccc(-n3cnnn3)cc2)C1 (stereo not drawn) | 518 | -5.4% (inactive) | 13.6% (inactive) | 104 | -9.5% (inactive) | 108 | -0.279 (inactive) | 8.9e-07 (inactive) | 0.00556 (inactive) | -2.34% (inactive) | -2.75% (inactive)
COc1ccc(OC)c(S(=O)(=O)Nc2ccc(C(N)=O)cc2)c1 | 684 | -2.6% (inactive) | -13.7% (inactive) | 107 | -57% (inactive) | 113 | -0.519 (inactive) | -0.000185 (inactive) | 0.00432 (inactive) | 18.4% (inactive) | 23.9% (inactive)
Cc1noc(C)c1C(=O)OCC(=O)Nc1ccccc1C(=O)NC(C)c1ccccc1 (stereo not drawn) | 503 | 4.7% (inactive) | -4% (inactive) | 94.3 | -72.6% (inactive) | 106 | -0.414 (inactive) | -0.000106 (inactive) | 0.00545 (inactive) | 9.57% (inactive) | 7.74% (inactive)
CCOC(=O)C1CCN(C(=O)Nc2ccc(Cl)cc2Cl)CC1 | 262 | 0% (inactive) | 25.3% (inactive) | 89.6 | -16.8% (inactive) | 80.6 | -0.463 (inactive) | -4.6e-05 (inactive) | 0.00434 (inactive) | 14% (inactive) | 1.16% (inactive)
NC(=O)C1(N2CCCCC2)CCN(C2CC(=O)N(Cc3cccs3)C2=O)CC1 (stereo not drawn) | 378 | -2.6% (inactive) | 5.2% (inactive) | 82.9 | -117% (inactive) | 84.9 | -0.458 (inactive) | -3.2e-05 (inactive) | 0.00707 (inactive) | 10.3% (inactive) | 20.4% (inactive)
Cn1cnnc1SCC(=O)Nc1ccccc1Sc1ccccc1 | 740 | 4% (inactive) | -6.3% (inactive) | 93.3 | -36.2% (inactive) | 127 | -0.215 (inactive) | -2.9e-05 (inactive) | 0.00628 (inactive) | 13.5% (inactive) | 8.17% (inactive)
O=C(c1ccco1)N1CCN(CC(=O)N(C2CCCCC2)C2CCS(=O)(=O)C2)CC1 (stereo not drawn) | 311 | -5.7% (inactive) | -12.8% (inactive) | 75.5 | -28.9% (inactive) | 110 | -0.565 (inactive) | -5.3e-05 (inactive) | 0.00633 (inactive) | 7.31% (inactive) | 12.1% (inactive)
CCSc1nc(-c2ccc(OC)cc2)ccc1C#N | 380 | 1.5% (inactive) | -5.1% (inactive) | 72.9 | -44.4% (inactive) | 101 | -0.551 (inactive) | -1.9e-05 (inactive) | 0.00795 (inactive) | 9.36% (inactive) | 7.27% (inactive)
Cc1cc(-c2ccccc2)nc2cc(C(N)=O)nn12 | 331 | -5.5% (inactive) | 14.7% (inactive) | 86.6 | -129% (inactive) | 116 | -0.424 (inactive) | -2.5e-05 (inactive) | 0.0052 (inactive) | 15.9% (inactive) | 13.7% (inactive)
CCCc1nn(CCc2ccccn2)c(N)c1CC | 613 | -9.1% (inactive) | 7.2% (inactive) | 105 | -43.2% (inactive) | 140 | -0.372 (inactive) | 5.8e-05 (inactive) | 0.00633 (inactive) | 14.8% (inactive) | 21.5% (inactive)
COc1ccc(S(=O)(=O)NC2CCCCC2)c(C)c1C | 426 | 8.4% (inactive) | -3% (inactive) | 101 | 65.4% (inactive) | 108 | -0.557 (inactive) | 1.8e-05 (inactive) | 0.00523 (inactive) | 20.3% (inactive) | 26.9% (inactive)
O=c1oc(-c2ccco2)nc2ccccc12 | 460 | 1% (inactive) | 2.1% (inactive) | 92.5 | -332% (inactive) | 132 | -0.559 (inactive) | -4.2e-05 (inactive) | 0.00609 (inactive) | 13.9% (inactive) | 15.3% (inactive)
CCN1CCN(C(=O)c2ccc3c(=O)n(CCC4=CCCCC4)c(=O)[nH]c3c2)CC1 | 465 | 3.4% (inactive) | -14% (inactive) | 95.8 | -29.3% (inactive) | 114 | -0.576 (inactive) | -7.8e-05 (inactive) | 0.00535 (inactive) | -36.8% (inactive) | -73.5% (inactive)
COC(=O)CN(c1ccc2c(c1)OCO2)S(C)(=O)=O | 356 | -0.3% (inactive) | 17.1% (inactive) | 81.1 | 62.9% (inactive) | 49.1 | -0.482 (inactive) | -2.7e-06 (inactive) | 0.00639 (inactive) | 8.14% (inactive) | 8.67% (inactive)
Cc1ccc(C(=O)C2COC(=O)C2)cc1 (stereo not drawn) | 333 | 4.9% (inactive) | -2.7% (inactive) | 116 | -31.2% (inactive) | 103 | -0.579 (inactive) | -2.8e-05 (inactive) | 0.00631 (inactive) | 18.7% (inactive) | 0.799% (inactive)
COC(=O)C(C)Oc1ccc2c3c(c(=O)oc2c1)CCCCC3 (stereo not drawn) | 648 | -7.8% (inactive) | -24.4% (inactive) | 106 | -170% (inactive) | 103 | -0.496 (inactive) | -1.7e-05 (inactive) | 0.00349 (inactive) | 9.54% (inactive) | 12.4% (inactive)
O=C1COc2ccc(C(=O)NCc3ccco3)cc2N1 | 668 | -0.8% (inactive) | -4.2% (inactive) | 79.6 | 85.2% (active) | 82.3 | -0.575 (inactive) | -3.7e-05 (inactive) | 0.00601 (inactive) | -3.82% (inactive) | 9.4% (inactive)
CCOC(=O)/C=C(\C)Sc1cc(=O)oc2ccccc12 | 571 | 18.4% (inactive) | -8.4% (inactive) | 93.3 | -103% (inactive) | 126 | -0.549 (inactive) | -6e-05 (inactive) | 0.00418 (inactive) | 25.8% (inactive) | 47.5% (inactive)
CC1(C)CC(=O)c2cc(OCC(=O)NCCCN3CCN(c4ccccc4F)CC3)ccc2O1 | 398 | 5.8% (inactive) | -2% (inactive) | 91.6 | -156% (inactive) | 103 | -0.366 (inactive) | 3e-05 (inactive) | 0.00645 (inactive) | 9.74% (inactive) | 2.15% (inactive)
